Measured values taken from ChEMBL document CHEMBL5032492, “Aminoalkoxycarbonyloxymethyl Ether Prodrugs with a pH-Triggered Release Mechanism: A Case Study Improving the Solubility, Bioavailability, and Efficacy of Antimalarial 4(1H)-Quinolones with Single Dose Cures” (J Med Chem, 2021).
In brackets after ≈: the same amount, converted by molar mass. Activity calls are given as the source filed them. The calls are words filed in the database; no cut-off is given here.

Key:
[1] = Aqueous solubility of compound at pH 7.4; type: physicochemical; conditions: buffer
[2] = Aqueous solubility of compound at pH 2.4; conditions: buffer
[3] = Solubility of the compound in 0.5% hydroxyethylcellulose
Plasmodium berghei [4] = assay: (§1) In vivo antimalarial activity against blood stage Plasmodium berghei transfected with GFP infected in BALB/c mouse assessed as supression of parasitemia at 10 mg/kg, po administered once daily starting from day 3 to 5 post infection and measured at day 6 by Giemsa staining based flow cytometric analysis relative to control; type: functional
Summary of the method: (§2)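 Female BALB/c mice, 4–6 weeks old, five per group, were infected intraperitoneally with 2 × 10^6 P. berghei-GFP-infected red cells. Oral doses of 10 or 50 mg/kg in 0.5% aqueous HEC were given once daily on days 3–5 PI; prodrugs were suspended about 1 min before dosing. Parasitemia was measured by flow cytometry and Giemsa smears. Day-6 percent suppression was calculated versus untreated controls, with Welch-corrected t test.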

Plasmodium berghei [5] = assay: as §1, with “50” for “10”; type: functional; summary of the method: as §2
[6] = Toxicity in BALB/c mouse infected with blood stage Plasmodium berghei assessed as weight loss at up to at 50 mg/kg, po administered once daily starting from day 3 to 5 post infection and measured on day 6; type: organism-based; conditions: in vivo
Summary of the method: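 P. berghei-infected BALB/c mice were dosed orally once daily on days 3–5 PI in 0.5% aqueous HEC, at doses up to 50 mg/kg. Body weight of treated animals was monitored for loss.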

[7] = AUC (0 to 24 hrs) in BALB/c mouse at 50 mg/kg, po; type: ADME, organism-based; parameters: time < 24 hr, route oral, dose 50 mg/kg; conditions: in vivo
Summary of the method: (§3)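 Single oral dose in mice, formulated in 0.5% aqueous HEC; doses of 3, 10 or 50 mg/kg. The parent 4(1H)-quinolone was quantified in plasma over time after dosing, with a lower limit of quantification of 1 nM. PK parameters were derived from the plasma concentration profiles.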

[8] = Clearance in BALB/c mouse at 50 mg/kg, po; type: ADME, organism-based; conditions: in vivo; summary of the method: as §3
Plasmodium falciparum [9] = assay: (§4) Antimalarial activity against chloroquine, pyrimethamine, mefloquine and atovaquone- resistant Plasmodium falciparum TM90-C2B infected in human erythrocytes assessed as reduction in parasite growth incubated for 48 hrs followed by addition of [3H]-hypoxanthine and measured after 24 hrs by Topcount liquid scintillation counting method; type: functional, organism-based; conditions: Erythrocyte
Plasmodium falciparum [10] = assay: as §4, with “chloroquine” for “chloroquine, pyrimethamine, mefloquine”, “pyrimethamine” for “atovaquone-”, “W2” for “TM90-C2B”; type: functional, organism-based; conditions: W2, Erythrocyte
Plasmodium berghei [11] = assay: In vivo antimalarial activity against Plasmodium berghei at 20 mg/kg, po administered as single dose in presence of ferroquine; type: functional, organism-based
Plasmodium berghei [12] = assay: as §1, with “administered thrice” for “administered once”, “daily started” for “daily starting”, “from” for “from day”, “3 days” for “3 to 5”, “measured on” for “measured at”; type: functional; conditions: time 3 day
[13] = Cmax in BALB/c mouse at 50 mg/kg, po; type: ADME, organism-based; parameters: route oral, dose 50 mg/kg; conditions: in vivo; summary of the method: as §3
[14] = Tmax in BALB/c mouse at 50 mg/kg, po; type: ADME, organism-based; conditions: in vivo; summary of the method: as §3
[15] = Volume of distribution in BALB/c mouse at 50 mg/kg, po; type: ADME, organism-based; conditions: in vivo; summary of the method: as §3
[16] = Apparent half life in BALB/c mouse at 50 mg/kg, po; type: ADME, organism-based; conditions: in vivo, read-out: t1/2(app) (converted); summary of the method: as §3

Structure (SMILES) | solubility [2] [µM] | Activity (Plasmodium berghei [4]) [%] | Activity (Plasmodium berghei [5]) [%] | Activity [6] | AUC [7] [µmol·min/L] | clearance [8] [mL/min/kg] | EC50 (Plasmodium falciparum [9]) [nM] | other results
CCCSc1ccc2nc(NC(=O)OC)[nH]c2c1 [ALBENDAZOLE] | 100 (≈ 26.5 µg/mL) |  |  |  |  |  |  | solubility [1]: 6.1 µM (≈ 1.62 µg/mL)
CNCCCOC(=O)OCOc1c(-c2ccc(C(F)(F)F)cc2)c(C)nc2cc(OC)c(Cl)cc12.Cl | 600 | 82 | 96 | Non-Toxic | 11664 | 7.8 |  | solubility [3]: > 5500 µM
COc1cc2[nH]c(C)c(-c3ccc(C(F)(F)F)cc3)c(=O)c2cc1Cl | < 1 | 11 | 10 | Non-Toxic | 222 | 610 |  | 
O=C1C(O)=C([C@H]2CC[C@H](c3ccc(Cl)cc3)CC2)C(=O)c2ccccc21 [ATOVAQUONE] |  |  |  |  |  |  | 18200 | 
COc1cc2[nH]c(C)c(-c3ccccc3C)c(=O)c2cc1Cl | 6.9 (≈ 2.17 µg/mL) | 29 | 28 | Non-Toxic |  |  | 38 | EC50 (Plasmodium falciparum [10]): 21.9 nM
CCC(=O)Oc1c(-c2ccccc2C)c(C)nc2cc(OC)c(Cl)cc12 |  |  |  |  |  |  | 63.1 | EC50 (Plasmodium falciparum [10]): 63.1 nM
c1cc([C@H]2CC[C@]3(CC2)OOC2(O3)C3CC4CC(C3)CC2C4)ccc1OCCN1CCOCC1 (stereo partly specified) |  |  |  |  |  |  |  | Activity (Plasmodium berghei [11]): Active
CCN(CC)Cc1cc(Nc2ccnc3cc(Cl)ccc23)ccc1O [AMODIAQUINE] |  | >99 |  |  |  |  |  | Activity (Plasmodium berghei [12]): >99%
CNCCOC(=O)OCOc1c(-c2ccc(C(F)(F)F)cc2)c(C)nc2cc(OC)c(Cl)cc12.Cl |  | 75 | 96 |  | 8031 | 11.6 |  | solubility [3]: > 5600 µM; Cmax [13]: 12 µM; Tmax [14]: 4 h; Vd [15]: 7.8 L/kg; half-life [16]: 7.7 h
